Tested on: HEK-293T
Test: Multiplex assay against HEK293T;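 on Population Tubulin-Different-Phenotype (%): share of the cells with healthy nuclei that show this phenotype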
Type: toxicity, cell-based
Details: human
In short: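 With compound added, live cells were imaged on a CQ1 microscope at 37°C and 5% CO2; staining with Hoechst33342, BioTracker Green Microtubule Cytoskeleton Dye, MitoTracker Red and Annexin V Alexa Fluor 680 had been done at seeding. The CellPathfinder machine-learning gating scheme split cells into Hoechst high-intensity objects or normal cells, normal cells into healthy, pyknosed or fragmented nuclei, and pyknosed cells into mitotic or apoptotic. The tubulin, mitochondrial-mass and membrane-permeability phenotypes are per cents of healthy-nucleus cells.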

[1] = 12 h, 1 µM, compound concentration 1 uM, replicate 1
[2] = 12 h, 1 µM, compound concentration 1 uM, replicate 2
[3] = 12 h, 10 µM, compound concentration 10 uM, replicate 1
[4] = 12 h, 10 µM, compound concentration 10 uM, replicate 2
[5] = 24 h, 1 µM, compound concentration 1 uM, replicate 1
[6] = 24 h, 1 µM, compound concentration 1 uM, replicate 2
[7] = 24 h, 10 µM, compound concentration 10 uM, replicate 1
[8] = 24 h, 10 µM, compound concentration 10 uM, replicate 2
[9] = 48 h, 1 µM, compound concentration 1 uM, replicate 1
[10] = 48 h, 1 µM, compound concentration 1 uM, replicate 2
[11] = 48 h, 10 µM, compound concentration 10 uM, replicate 1
[12] = 48 h, 10 µM, compound concentration 10 uM, replicate 2

Structure (SMILES): CC(Cc1ccc(O)c(O)c1)C(C)Cc1ccc(O)c(O)c1 (stereo unspecified) [NORDIHYDROGUAIARETIC ACID]
- Population Apoptotic (%) [1]: 42%
- Population Fragmented Nuclei (%) [1]: 12%
- Population Healthy Nuclei (%) [1]: 34%
- Population Hoechst High Intensity Objects (%) [1]: 16%
- Population Mitochondria Different-Phenotype (%) [1]: 81%
- Population Mitotic Cells (%) [1]: 57%
- Population Normal (%) [1]: 83%
- Population Pyknosed Nuclei (%) [1]: 52%
- Population Tubulin-Different-Phenotype (%) [1]: 6%
- Total Cell Count [1]: 150
- Population Apoptotic (%) [2]: 8%
- Population Fragmented Nuclei (%) [2]: 6%
- Population Healthy Nuclei (%) [2]: 36%
- Population Hoechst High Intensity Objects (%) [2]: 5%
- Population Membrane Permeable-Phenotype (%) [2]: 2%
- Population Mitochondria Different-Phenotype (%) [2]: 28%
- Population Mitotic Cells (%) [2]: 91%
- Population Normal (%) [2]: 94%
- Population Pyknosed Nuclei (%) [2]: 57%
- Population Tubulin-Different-Phenotype (%) [2]: 11%
- Total Cell Count [2]: 194
- Population Apoptotic (%) [3]: 33%
- Population Fragmented Nuclei (%) [3]: 12%
- Population Healthy Nuclei (%) [3]: 49%
- Population Hoechst High Intensity Objects (%) [3]: 15%
- Population Membrane Permeable-Phenotype (%) [3]: 3%
- Population Mitochondria Different-Phenotype (%) [3]: 71%
- Population Mitotic Cells (%) [3]: 66%
- Population Normal (%) [3]: 84%
- Population Pyknosed Nuclei (%) [3]: 37%
- Population Tubulin-Different-Phenotype (%) [3]: 2%
- Total Cell Count [3]: 211
- Population Apoptotic (%) [4]: 11%
- Population Fragmented Nuclei (%) [4]: 6%
- Population Healthy Nuclei (%) [4]: 55%
- Population Hoechst High Intensity Objects (%) [4]: 4%
- Population Membrane Permeable-Phenotype (%) [4]: 1%
- Population Mitochondria Different-Phenotype (%) [4]: 14%
- Population Mitotic Cells (%) [4]: 88%
- Population Normal (%) [4]: 95%
- Population Pyknosed Nuclei (%) [4]: 38%
- Population Tubulin-Different-Phenotype (%) [4]: 0%
- Total Cell Count [4]: 254
- Population Apoptotic (%) [5]: 35%
- Population Fragmented Nuclei (%) [5]: 12%
- Population Healthy Nuclei (%) [5]: 42%
- Population Hoechst High Intensity Objects (%) [5]: 12%
- Population Membrane Permeable-Phenotype (%) [5]: 1%
- Population Mitochondria Different-Phenotype (%) [5]: 46%
- Population Mitotic Cells (%) [5]: 64%
- Population Normal (%) [5]: 87%
- Population Pyknosed Nuclei (%) [5]: 45%
- Population Tubulin-Different-Phenotype (%) [5]: 15%
- Total Cell Count [5]: 156
- Population Apoptotic (%) [6]: 18%
- Population Fragmented Nuclei (%) [6]: 5%
- Population Healthy Nuclei (%) [6]: 48%
- Population Hoechst High Intensity Objects (%) [6]: 3%
- Population Membrane Permeable-Phenotype (%) [6]: 6%
- Population Mitochondria Different-Phenotype (%) [6]: 11%
- Population Mitotic Cells (%) [6]: 81%
- Population Normal (%) [6]: 96%
- Population Pyknosed Nuclei (%) [6]: 46%
- Population Tubulin-Different-Phenotype (%) [6]: 12%
- Total Cell Count [6]: 212
- Population Apoptotic (%) [7]: 27%
- Population Fragmented Nuclei (%) [7]: 17%
- Population Healthy Nuclei (%) [7]: 39%
- Population Hoechst High Intensity Objects (%) [7]: 7%
- Population Membrane Permeable-Phenotype (%) [7]: 0%
- Population Mitochondria Different-Phenotype (%) [7]: 50%
- Population Mitotic Cells (%) [7]: 72%
- Population Normal (%) [7]: 92%
- Population Pyknosed Nuclei (%) [7]: 42%
- Population Tubulin-Different-Phenotype (%) [7]: 7%
- Total Cell Count [7]: 192
- Population Apoptotic (%) [8]: 16%
- Population Fragmented Nuclei (%) [8]: 8%
- Population Healthy Nuclei (%) [8]: 58%
- Population Hoechst High Intensity Objects (%) [8]: 3%
- Population Membrane Permeable-Phenotype (%) [8]: 1%
- Population Mitochondria Different-Phenotype (%) [8]: 4%
- Population Mitotic Cells (%) [8]: 83%
- Population Normal (%) [8]: 96%
- Population Pyknosed Nuclei (%) [8]: 32%
- Population Tubulin-Different-Phenotype (%) [8]: 1%
- Total Cell Count [8]: 255
- Population Apoptotic (%) [9]: 21%
- Population Fragmented Nuclei (%) [9]: 11%
- Population Healthy Nuclei (%) [9]: 68%
- Population Hoechst High Intensity Objects (%) [9]: 8%
- Population Membrane Permeable-Phenotype (%) [9]: 5%
- Population Mitochondria Different-Phenotype (%) [9]: 19%
- Population Mitotic Cells (%) [9]: 78%
- Population Normal (%) [9]: 91%
- Population Pyknosed Nuclei (%) [9]: 20%
- Population Tubulin-Different-Phenotype (%) [9]: 14%
- Total Cell Count [9]: 223
- Population Apoptotic (%) [10]: 14%
- Population Fragmented Nuclei (%) [10]: 7%
- Population Healthy Nuclei (%) [10]: 69%
- Population Hoechst High Intensity Objects (%) [10]: 5%
- Population Membrane Permeable-Phenotype (%) [10]: 7%
- Population Mitochondria Different-Phenotype (%) [10]: 1%
- Population Mitotic Cells (%) [10]: 85%
- Population Normal (%) [10]: 94%
- Population Pyknosed Nuclei (%) [10]: 23%
- Population Tubulin-Different-Phenotype (%) [10]: 16%
- Total Cell Count [10]: 312
- Population Apoptotic (%) [11]: 21%
- Population Fragmented Nuclei (%) [11]: 21%
- Population Healthy Nuclei (%) [11]: 50%
- Population Hoechst High Intensity Objects (%) [11]: 11%
- Population Membrane Permeable-Phenotype (%) [11]: 7%
- Population Mitochondria Different-Phenotype (%) [11]: 5%
- Population Mitotic Cells (%) [11]: 78%
- Population Normal (%) [11]: 88%
- Population Pyknosed Nuclei (%) [11]: 28%
- Population Tubulin-Different-Phenotype (%) [11]: 3%
- Total Cell Count [11]: 187
- Population Apoptotic (%) [12]: 14%
- Population Fragmented Nuclei (%) [12]: 7%
- Population Healthy Nuclei (%) [12]: 67%
- Population Hoechst High Intensity Objects (%) [12]: 4%
- Population Membrane Permeable-Phenotype (%) [12]: 5%
- Population Mitochondria Different-Phenotype (%) [12]: 1%
- Population Mitotic Cells (%) [12]: 85%
- Population Normal (%) [12]: 95%
- Population Pyknosed Nuclei (%) [12]: 25%
- Population Tubulin-Different-Phenotype (%) [12]: 1%
- Total Cell Count [12]: 280
